# CHO-K1 Ca antag – counter-screen for M1 antagonists: effect in parental CHO-K1 cells; ATP-induced calcium, Fluo-8 fluorescence; inhibition, % at 3 µM; 360,000 compounds, 0.6% hits;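 active means inhibition above a per-plate cutoff, the plate's mean sample inhibition plus 3 SD, cut at about 24% in these data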;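 further: 0% = DMSO plus EC80 ATP and 100% = DMSO alone without ATP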
# TRPML3 agonist – activates the human TRPML3 channel; Q8TDD5; HEK293 TRPML3-YFP, Fluo-8 calcium fluorescence; 100% = the carbachol control signal; activation, % at 3 µM; 220,000 compounds, 0.29% hits;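 active means activation above its plate's cutoff, the mean activation of the plate's test wells plus 3 SD, cut at about 12% in these data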;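 further: 0% = DMSO only wells and 100% = carbachol wells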
# Target sequence (Q8TDD5 whole entry, looked up): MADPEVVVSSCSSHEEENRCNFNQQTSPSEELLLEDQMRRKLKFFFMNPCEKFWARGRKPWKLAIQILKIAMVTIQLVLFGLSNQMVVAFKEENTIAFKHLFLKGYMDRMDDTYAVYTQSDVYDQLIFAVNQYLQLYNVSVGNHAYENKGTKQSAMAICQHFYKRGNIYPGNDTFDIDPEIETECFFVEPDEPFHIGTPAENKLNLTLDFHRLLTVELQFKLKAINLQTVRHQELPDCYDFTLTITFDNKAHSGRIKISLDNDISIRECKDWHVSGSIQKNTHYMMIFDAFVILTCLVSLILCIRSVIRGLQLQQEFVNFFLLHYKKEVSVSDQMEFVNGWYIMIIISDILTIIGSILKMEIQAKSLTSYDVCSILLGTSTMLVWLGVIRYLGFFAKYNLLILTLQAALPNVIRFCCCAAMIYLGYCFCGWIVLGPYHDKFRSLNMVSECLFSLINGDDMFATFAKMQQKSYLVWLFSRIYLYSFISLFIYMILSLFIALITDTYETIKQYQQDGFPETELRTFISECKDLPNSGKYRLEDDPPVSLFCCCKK
#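 Test system: TRPML3-YFP stable HEK293 cells. Doses: single point at 3 µM. Incubation: dye loading 1 h 37 °C then 30 min ambient, 125 s read. Signal: Fluo-8 calcium dye fluorescence, ex 470-495, em 515-575 nm. Measure: percent activation from peak-to-basal fluorescence ratio, scaled between DMSO and carbachol.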
# CHO-K1 Ca PAM – counter-screen for M1 PAMs: effect in parental CHO-K1 cells | ATP EC20, Fluo-8 calcium fluorescence; 0% at ATP EC20, 100% at ATP max | activation, % at 3 µM | 360,000 compounds, 0.02% hits;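 active means activation above the run cutoff, the mean activation of all test compounds plus 3 SD, cut at about 40% in these data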;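 further: peak over basal fluorescence ratio in a 140 s read after ATP addition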
# M1 ag parental – nonselective activator or artifact in parental CHO-K1 cells. Fluo-8 calcium fluorescence; scaled to maximal ATP response, vehicle zero. activation, % at 3 µM. 360,000 compounds, 0.48% hits; in the data active means activation above about 15%;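 further: untransfected CHO-K1 host cells lacking M1 receptor as counterscreen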
# zfTRPN1 agonist – activates the zebrafish TRPN1 channel; 220,000 compounds, 0.18% hits; HEK293 zebrafish TRPN1-YFP, Fluo-8 calcium fluorescence; 100% = response to 87 µM carbachol; activation, % at 3 µM; AID 1424;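 active means activation above its plate's cutoff, the mean activation of test wells on that plate plus 3 SD, cut at about 19% in these data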;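 further: 0% = DMSO alone and 100% = 87 µM carbachol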
#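 Material: zebrafish TRPN1-YFP in HEK293 cells. Doses: one dose of 3 µM, 0.3% DMSO. Incubation: dye 1 h 37 °C plus 30 min RT. Measured by: intracellular calcium fluorescence with Fluo-8.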
# * marks the source's active call; other numbers are inactive results; / = not tested or not shown. Only some compounds are listed: those with a hit (about 1.2% of all), similar ones and a draw of the others.
SMILES,CHO-K1 Ca antag,TRPML3 agonist,CHO-K1 Ca PAM,M1 ag parental,zfTRPN1 agonist
C=C1CC(C(=O)N/N=C/c2ccc(O)cc2)C1,25*,1,-15,0,0
Cc1csc2c(N3CCN(C(=S)Nc4ccc(F)cc4F)CC3)ncnc12,16,5,-8,23*,12
COc1cccc(C(=O)OC2CCN(C)CC2)c1,29*,1,-14,-1,0
O=C(NC(c1cccnc1)C(F)(F)F)c1cc(COc2ccc3c(c2)CCCC3)on1 (centres undefined),27*,/,-25,7,/
CC1(C)CC2CC(C)(CN2C(=S)Nc2ccccc2)C1 (centres undefined),-12,0,22,16*,4
CC(C)CN(C(=O)COC(=O)CCSc1ccc(Cl)cc1)c1c(N)n(Cc2ccccc2)c(=O)[nH]c1=O,-6,/,1,0,/
O=C1N/C(=C/c2cccn2-c2ccc(F)cc2)C(=O)N1Cc1ccccc1F,25*,1,-13,-1,0
CN(c1ccccc1)S(=O)(=O)c1ccc(NC(=O)c2ccc(F)cc2)cc1,3,/,4,19*,/
CC(Nc1nc(-c2ccncc2)nc2ccccc12)c1ccccc1 (centres undefined),-3,/,-8,0,/
COc1cc(C(O)c2nc(-c3cccc(C(F)(F)F)c3)cs2)ccc1F (centres undefined),-2,/,11,1,/
NC(=O)c1cccc(-c2ccnc3c2CC(C(=O)Nc2ccc(Cl)cc2)O3)c1 (centres undefined),-3,/,-7,2,/
O=C(NC(Sc1ccc(Cl)cc1)C(=O)O)c1ccccc1 (centres undefined),5,/,-8,0,/
CN1CCN(c2ccc([N+](=O)[O-])cc2/C=N/NC(=O)c2ccc(F)cc2)CC1,20,1,-24,0,0
CC(C(=O)Nc1ccc2c(c1)OCCO2)c1ccc([N+](=O)[O-])cc1 (centres undefined),-1,13*,12,17*,20*
CCN(CC)c1ccc(C(=C2C=CC(=[N+](CC)CC)C=C2)c2ccccc2)cc1,75*,/,-27,39*,/
CCCCOCCCNC(=O)C[C@@H]1C[C@@]2(C(=O)OC)CCCCC=C2N(Cc2ccco2)C1=O,3,/,-9,1,/
COc1cc(/C=C(\C#N)C(=O)NCCc2ccccc2)cc(OC)c1O,-12,5,3,5,13
O=c1ccn([C@@H]2O[C@H](CNCc3cccn3-c3ccncc3)[C@@H](O)[C@H]2O)c(=O)[nH]1,-13,/,10,0,/
COc1ccc(NS(=O)(=O)c2ccc(C(=O)N3CCC(C)CC3)cc2)cc1,-5,/,-11,31*,/
c1ccc(CCNc2c3c(nc4ncnn24)CCC3)cc1,-1,1,7,21*,2
CCCCOc1ncnc2c1[nH]c1ccc(F)cc12,28*,3,-1,16*,10
CC(=O)N1CC2(CC(c3ccccc3C(F)(F)F)=NO2)CN1c1ccc(Cl)cc1 (centres undefined),3,/,-5,1,/
CC[C@H](C)Cc1cn([C@@H](CCCN=C(NC(=O)OC(C)(C)C)NC(=O)OC(C)(C)C)C(=O)NCCCCCCCCCCC(=O)N2CCN(C(=O)OC(C)(C)C)CC2)nn1,-7,/,2,1,/
CC(O)CC(=O)OC[C@]12CC[C@H]3[C@@](C)(CC[C@H]4C(C)(C)CCC[C@]34C)[C@@H]1CC(C1=CC(=O)OC1O)O2 (some centres undefined),8,/,12,1,/
Cc1cccnc1NC(=O)CCc1c[nH]c2ccccc12,24*,/,-33,0,/
SMILES,CHO-K1 Ca antag,TRPML3 agonist,CHO-K1 Ca PAM,M1 ag parental,zfTRPN1 agonist
O=C1N=c2ccccc2=C1c1[nH]c(=S)[nH]c1O,-5,-1,20,0,-1
CCOC(=O)C(=O)N(C)c1c(CC)nc2c(OCc3cc(Cl)cc(Cl)c3)cccn12,29*,/,-17,0,/
Cn1c(/C(C#N)=C/c2ccc(O)cc2)nc2ccccc21,-5,0,12,2,-1
NNC(=O)CS(=O)(=O)CS(=O)(=O)CC(=O)NN,72*,1,-20,-1,2
COC(=O)C1=C(C)N(Cc2ccccc2)C(=NCc2ccccc2)N[C@H]1c1ccccc1,9,/,6,16*,/
O=S(=O)(c1ccccc1C(F)(F)F)N1CCN(c2ncnc3sccc23)CC1,-2,/,-12,17*,/
CC(=O)Oc1ccccc1Cn1c(C)c(C(=O)NCc2cccc([N+](=O)[O-])c2)sc1=O,3,/,-3,1,/
COc1ccc(CCN2CC(C(=O)NCCCc3ccncc3)CCC2=O)cc1 (centres undefined),25*,/,-7,0,/
N#CC(=C1NC(=O)c2ccccc21)c1nc2ccccc2n1CCO,1,/,8,5,/
O=[N+]([O-])c1cc(S(=O)(=O)N2CCCCCC2)ccc1Cl,-1,22*,-4,0,-3
c1ccc(-c2ncc(-c3ccn[nH]3)s2)cc1,29*,2,-16,0,1
Cc1ccc(-c2c(C(=O)N/N=C/c3ccco3)nnn2-c2nonc2N)cc1,-7,/,28,16*,/
COc1cc(F)ccc1-c1csc(C(C)(NC(C)=O)c2ccccc2)n1 (centres undefined),1,/,10,0,/
O=C(NCCNC(=O)c1ccccc1O)c1ccccc1O,-9,/,20,6,/
Cn1c(NCc2ccccc2O)nc2ccccc21,6,1,4,0,1
COc1cc(CN2CC(=O)N(c3ccccc3Cl)C2=S)cc(OC)c1OC,13,/,-3,19*,/
CCC(=O)N1CCc2cc(S(=O)(=O)CCC(=O)Nc3cccc(F)c3)ccc21,-5,0,10,0,1
O=c1[nH]c2ccc(S(=O)(=O)N3CCC(Cc4ccccc4)CC3)cc2o1,24*,0,-7,1,2
COc1ccc([C@H]2CC(=O)C[C@@H](CCn3cc(-c4ccncc4)nn3)O2)cc1,-17,/,6,0,/
CCN(Cc1ccccc1)c1ccc(/C=C(\C#N)c2ccccn2)cc1,-10,2,16,1,2
COc1ccccc1C(O)c1ncc(-c2ccccc2C)[nH]1 (centres undefined),-6,/,21,1,/
Cc1cc(O)c(C(=O)/C=C/c2ccccc2O)c(=O)o1,24*,/,9,3,/
Cc1cc2nc(-c3ccccc3)c(Cc3ccsc3)n2c(C)c1Br,-15,/,11,0,/
COc1ccc(CNCCc2ccc(Cl)cc2)cc1OCc1ccccc1,8,1,3,14,3
O=c1cc2c(nn1Cc1ccc(Cl)cc1)-c1ccccc1CC2,5,0,-2,0,0
O=C(Nc1ccc2c(c1)OCCO2)C1CCN(c2nnnn2-c2ccccc2)CC1,-13,2,20,2,0
